Experimental findings from ChEMBL document CHEMBL1124052, “New inhibitors of human renin that contain novel Leu-Val replacements. Examination of the P1 site” (J Med Chem, 1988) are described below.

Non-standard residues stand in square brackets, D forms with d. Residues, ends and D or L forms follow the SMILES beside them. *: point of attachment. hCha = N[C@@H](CCC1CCCCC1)C(=O)O; Cha = N[C@@H](CC1CCCCC1)C(=O)O; Chg = N[C@H](C(=O)O)C1CCCCC1; Boc = CC(C)(C)OC(=O)*

The first test addresses T1, Renin (Homo sapiens) (UniProt P00797).
T1 sequence (whole entry): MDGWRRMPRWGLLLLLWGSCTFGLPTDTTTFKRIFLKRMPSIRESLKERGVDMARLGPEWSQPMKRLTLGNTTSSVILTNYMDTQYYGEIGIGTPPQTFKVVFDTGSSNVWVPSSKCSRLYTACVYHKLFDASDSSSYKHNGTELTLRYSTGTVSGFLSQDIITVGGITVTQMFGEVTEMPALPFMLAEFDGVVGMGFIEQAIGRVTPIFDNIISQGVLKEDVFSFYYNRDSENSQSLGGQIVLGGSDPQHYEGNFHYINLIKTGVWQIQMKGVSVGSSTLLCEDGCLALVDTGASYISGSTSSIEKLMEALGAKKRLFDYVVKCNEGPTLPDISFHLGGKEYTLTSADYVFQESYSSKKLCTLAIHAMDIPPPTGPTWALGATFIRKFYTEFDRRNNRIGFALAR
The experiment in a line: Inhibitory activity against human renal renin at pH 6 at concentration 10E-5 M.
Conditions: not given
Take `CC(C)SC[C@H](O)[C@H](CCC1CCCCC1)NC(=O)[C@H](C)NC(=O)[C@H](Cc1ccccc1)NC(=O)OC(C)(C)C`: the inhibition (as a rule, the percentage by which the read-out fell short of the control) turned out to be 45%.

The next test deals with T1, Renin (Homo sapiens). The experiment in a line: (§1) Inhibition of human renal renin at pH 6. Particulars: concentration not given here. In short, it runs like this: (§2)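 Purified human renal renin (0.24 mGU) was incubated with pure human angiotensinogen (0.21 µM final) in 0.135 M maleate pH 6.0 with 3 mM EDTA, 1.4 mM PMSF, 0.44% BSA and 1% DMSO. At least three inhibitor levels bracketing the IC50 were preincubated with renin for 5.0 min at 37 °C, then reacted 10.0 min. The reaction was stopped by freezing, angiotensin I was measured by RIA, and the IC50 was taken by regression of percent inhibition.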
`Cc1cc(C)c(C[C@H](NC(=O)[C@H](C)NC(=O)[C@H](Cc2ccccc2)NC(=O)OC(C)(C)C)[C@@H](O)CSC(C)C)c(C)c1` registered an inhibition of 5%. On the same count and under the same terms, the figure for `CC(C)SC[C@H](O)[C@@H](NC(=O)[C@H](C)NC(=O)[C@H](Cc1ccccc1)NC(=O)OC(C)(C)C)C(c1ccccc1)c1ccccc1` is 11%; for `CC(C)SC[C@H](O)[C@@H](NC(=O)[C@H](Cc1c[nH]cn1)NC(=O)[C@H](Cc1ccccc1)NC(=O)OC(C)(C)C)C(c1ccccc1)c1ccccc1` it is 3%.

The target of another test is T2, Renin (Homo sapiens, UniProt P00797).
T2 sequence (P00797 whole entry): T1 sequence (whole entry)
The description is as §1.
Conditions: not given
In short, it runs like this:
as §2
`CC(C)SC[C@H](O)[C@H](CCC1CCCCC1)NC(=O)[C@H](Cc1c[nH]cn1)NC(=O)[C@H](Cc1ccccc1)NC(=O)OC(C)(C)C`: the half-inhibitory concentration (IC50) (in general, the midpoint of a concentration-inhibition curve) was 1500 nM.

In turn, `CC(C)SC[C@H](O)[C@@H](NC(=O)[C@H](C)NC(=O)[C@H](Cc1ccccc1)NC(=O)OC(C)(C)C)C1CCCCC1` registered an IC50 of 1500 nM.

`C[C@H](NC(=O)[C@H](Cc1ccccc1)NC(=O)OC(C)(C)C)C(=O)N[C@H](C=O)CCC1CCCCC1` (Boc-Phe-Ala-[hCha]-aldehyde) had an IC50 of 55000 nM. Against the preceding compound, the IC50 is about 37-fold higher.

In the case of `C[C@H](NC(=O)[C@H](Cc1ccccc1)NC(=O)OC(C)(C)C)C(=O)N[C@H](C=O)C(C1CCCCC1)C1CCCCC1`, the IC50 stood at 40000 nM. This IC50 and that of the compound before are within 1.5-fold of each other. Compound `C[C@H](NC(=O)[C@H](Cc1ccccc1)NC(=O)OC(C)(C)C)C(=O)N[C@H](C=O)CC1CCCCC1` (Boc-Phe-Ala-[Cha]-aldehyde) registered an IC50 of 460 nM.

For `C[C@H](NC(=O)[C@H](Cc1ccccc1)NC(=O)OC(C)(C)C)C(=O)N[C@H](C=O)CC12CC3CC(CC(C3)C1)C2`, the IC50 came to 35000 nM.

Compound `CC(C)SC[C@H](O)[C@@H](NC(=O)[C@H](Cc1cnc[nH]1)NC(=O)[C@H](Cc1ccccc1)NC(=O)OC(C)(C)C)C1CCCCC1` registered an IC50 of 150 nM.

As for `C[C@H](NC(=O)[C@H](Cc1ccccc1)NC(=O)OC(C)(C)C)C(=O)N[C@H](C=O)C1CCCCC1` (Boc-Phe-Ala-[Chg]-aldehyde), the IC50 is 1000 nM. As for `CC(C)SC[C@H](O)[C@H](Cc1ccccc1)NC(=O)[C@H](Cc1cnc[nH]1)NC(=O)[C@H](Cc1ccccc1)NC(=O)OC(C)(C)C`, the IC50 amounted to 19 nM.

For `CC(C)C[C@@H](C=O)NC(=O)[C@H](C)NC(=O)[C@H](Cc1ccccc1)NC(=O)OC(C)(C)C` (Boc-Phe-Ala-Leu-aldehyde), the IC50 was 20000 nM. Still for that read-out and setting: the figure for `CC(C)C[C@H](NC(=O)[C@H](Cc1cnc[nH]1)NC(=O)[C@H](Cc1ccccc1)NC(=O)OC(C)(C)C)[C@@H](O)CSC(C)C` is 81 nM; for `CC(C)SC[C@H](O)[C@H](CC12CC3CC(CC(C3)C1)C2)NC(=O)[C@H](Cc1c[nH]cn1)NC(=O)[C@H](Cc1ccccc1)NC(=O)OC(C)(C)C` it is 2500 nM; for `CC(C)SC[C@H](O)[C@H](Cc1ccccc1)NC(=O)[C@H](C)NC(=O)[C@H](Cc1ccccc1)NC(=O)OC(C)(C)C` it is 170 nM. Compound `CC(C)SC[C@H](O)[C@H](CC1CCCCC1)NC(=O)[C@H](C)NC(=O)[C@H](Cc1ccccc1)NC(=O)OC(C)(C)C` yielded an IC50 of 9 nM.
